Assay results taken from the array DNA melting data of Ke et al. (doi:10.1101/2024.01.08.574731).

Tests used:
[1] = folding enthalpy; higher = less favourable; fluorescence melt of hairpins on a sequencing array, two-state fit; settings: sodium 0.088 M
Outline: (§1)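 On a sequenced MiSeq flow cell, library hairpins with annealed Cy3 and quencher oligos were imaged for Cy3 fluorescence in 2.5 °C steps up to 60 °C, in 50 mM Na-HEPES pH 8.0, 25 mM NaCl. Normalisation used pre-quench Cy3 and control constructs. Bootstrapped two-state fits gave melting temperature and folding enthalpy, combined by inverse variance across four replicates and with fitted temperatures raised by 9.35 °C to match UV melts.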

[2] = melting temperature; fluorescence melt of hairpins on a sequencing array, two-state fit, raised by 9.35 °C to match UV melts; settings: sodium 0.088 M
Outline: as §1

Row | Sequence | folding enthalpy [1] [kcal/mol] | Tm [2] [°C]
1 | GCACCGCGAAAGCTTTGC (((..((....))..))) | -12 | 36.2
2 | GCACCGGGAAACCAGCGC ((.(.((....)).).)) | -20.7 | 37.4
3 | GCACCTACGAAAGTATGC (((..(((....)))))) | -13.5 | 27.3
4 | GCACCTCGAAAGAGTTGC (((.(((....))).))) | -28.1 | 48.6
5 | GCACCTGGAAACGGGTGC (((((.(....).))))) | -48 | 60.9
6 | GCACGAACGAAAGTTTGC (((..(((....)))))) | -17.1 | 33.5
7 | GCACGACGAAAGTCCTGC (((.(((....))).))) | -26.8 | 45.6
8 | GCACGAGGAAACCCGTGC (((((.(....).))))) | -45.2 | 58.2
9 | GCACGAGGAAACTCACGC ((..(((....)))..)) | -22.7 | 31.7
10 | GCACGAGGAAACTCGCGC ((.((((....)))).)) | -43.5 | 54.5
11 | GCACGCCGAAAGGCATGC (((.(((....))).))) | -28 | 60.5
12 | GCACGCCGAAAGGCCTGC (((.(((....))).))) | -23.2 | 48.8
13 | GCACGCGAAAGCGCCTGC ((((((....)))..))) | -9.69 | 37.1
14 | GCACGCGAAAGCGCTGC ((((((....))).))) | -18.4 | 62.4
15 | GCACGCGGAAACACGCGC ((.((.(....).)).)) | -11.2 | 40.1
16 | GCACGCGGAAACGCACGC ((..(((....)))..)) | -18.1 | 47.2
17 | GCACGGCGAAAGCGGAGC ((.(.((....)).).)) | -17.7 | 44.7
18 | GCACGGCGAAAGCTCTGC (((..((....))..))) | -21.1 | 37.4
19 | GCACGGCGAAAGCTGCGC ((.(.((....)).).)) | -20.8 | 61
20 | GCACGGCGAAAGCTTTGC (((..((....))..))) | -22.6 | 38.3
21 | GCACGGGGAAACCTGTGC ((((.((....)).)))) | -37.7 | 58.6
22 | GCACGTACGAAAGTATGC (((..(((....)))))) | -16 | 31.3
23 | GCACGTCCGAAAGGATGC (((..(((....)))))) | -11.9 | 36.8

Row | Sequence | folding enthalpy [1] [kcal/mol] | Tm [2] [°C]
24 | GCACGTCGAAAGACCTGC (((.(((....))).))) | -28.1 | 45.2
25 | GCACGTGGAAACGTGTGC ((((..(....)..)))) | -24.8 | 58.5
26 | GCACTACCGAAAGGTTGC (((..(((....)))))) | -15.9 | 39.6
27 | GCACTAGGAAACTAGTGC (((((((....))))))) | -36.2 | 62.8
28 | GCACTCCGAAAGGATGC (((.(((....)))))) | -29.4 | 51.7
29 | GCACTCGGAAACGAACGC ((..(((....)))..)) | -13.9 | 27.8
30 | GCACTCGGAAACGAATGC (((.(((....))).))) | -33.5 | 45.1
31 | GCACTCGGAAACGAGTAC (.(((((....))))).) | -13.6 | 44.1
32 | GCACTGAAAAGTGC (((((....))))) | -35.1 | 61
33 | GCACTGCGAAAGCAATGC (((.(((....))).))) | -40.9 | 51.5
34 | GCACTGCGAAAGCACCGC ((..(((....)))..)) | -9.03 | 29.5
35 | GCACTGCGAAAGCATCGC ((..(((....)))..)) | -12.8 | 39.5
36 | GCACTGCGAAAGCATTGC (((.(((....))).))) | -42.6 | 52.5
37 | GCACTGCGAAAGCCGAGC ((.(.((....)).).)) | -20.2 | 38.8
38 | GCACTGCGAAAGCCGGGC ((.(.((....)).).)) | -22.7 | 57.1
39 | GCACTGCGAAAGCGGAGC ((.(.((....)).).)) | -19.8 | 49.9
40 | GCACTGCGAAAGCGGGGC ((.(.((....)).).)) | -33.5 | 67.2
41 | GCACTGCGAAAGCTATGC (((..((....))..))) | -16.7 | 40.3
42 | GCACTGCGAAAGCTCTGC (((..((....))..))) | -17.4 | 35.8
43 | GCACTGCGAAAGCTTTGC (((..((....))..))) | -24.5 | 42.9
44 | GCACTGGGAAACCAGCGC ((.((((....)))).)) | -40.7 | 51.9
45 | GCACTTCCGAAAGGATGC (((..(((....)))))) | -17.7 | 37.9
46 | GCAGAAGGAAACCTCTGC (((((.(....).))))) | -28.2 | 45.2

Row | Sequence | folding enthalpy [1] [kcal/mol] | Tm [2] [°C]
47 | GCAGACCGAAAGGTTGC (((.(((....)))))) | -28.9 | 53.5
48 | GCAGACGAAAGTCATGC ((((((....))).))) | -24.1 | 51
49 | GCAGACGAAAGTCCCTGC ((((((....)))..))) | -14.8 | 32.9
50 | GCAGACGAAAGTCGGTGC ((((((....)))..))) | -19.3 | 50.2
51 | GCAGACGAAAGTCGTGC ((((((....))).))) | -24.1 | 54.1
52 | GCAGACGAAAGTCGTTGC ((((((....)))..))) | -14.1 | 50.5
53 | GCAGACGAAAGTCTATGC ((((((....)))..))) | -14.9 | 45.8
54 | GCAGACGAAAGTCTGTGC ((((((....)))..))) | -22.2 | 61.3
55 | GCAGAGACGAAAGTCTGC (((..(((....)))))) | -19.6 | 51.7
56 | GCAGAGCGAAAGCAGTGC (((..((....))..))) | -15.1 | 45.8
57 | GCAGAGCGAAAGCCCAGC ((.(.((....)).).)) | -12.2 | 33
58 | GCAGAGCGAAAGCCTTGC (((..((....))..))) | -14.5 | 43.5
59 | GCAGAGCGAAAGCGCAGC ((.(.((....)).).)) | -19.6 | 59.6
60 | GCAGAGCGAAAGCGCCGC ((.(.((....)).).)) | -28.2 | 64
61 | GCAGAGCGAAAGCGGTGC (((..((....))..))) | -23.7 | 63.5
62 | GCAGAGCGAAAGCTTCGC ((..(((....)))..)) | -17.2 | 44.8
63 | GCAGAGGAAACTCTGC ((((((....)))))) | -35.2 | 65.8
64 | GCAGATCCGAAAGGATGC (((..(((....)))))) | -16.3 | 45.2
65 | GCAGATCGAAAGATTTGC (((.(((....))).))) | -43.6 | 52.1
66 | GCAGATGGAAACACCTGC ((((.((....)).)))) | -28.9 | 44.2
67 | GCAGATTCGAAAGAATGC (((..(((....)))))) | -13.9 | 36.3
68 | GCAGCCGAAAGGCAATGC ((((((....)))..))) | -17 | 52.1
69 | GCAGCCGAAAGGCAGTGC ((((((....)))..))) | -17.4 | 50.6

Row | Sequence | folding enthalpy [1] [kcal/mol] | Tm [2] [°C]
70 | GCAGCCGAAAGGCCATGC ((((((....)))..))) | -13.9 | 40.3
71 | GCAGCCGAAAGGCTCTGC ((((((....)))..))) | -12.2 | 46.3
72 | GCAGCCGGAAACAGCTGC (((((.(....).))))) | -40.9 | 55.7
73 | GCAGCCGGAAACGACTGC ((((.((....)).)))) | -43.5 | 56.6
74 | GCAGCCGGAAACGGCTAC (.(((((....))))).) | -11.3 | 45.9
75 | GCAGCCTCGAAAGAGTGC (((..(((....)))))) | -15.5 | 37
76 | GCAGCGCGAAAGCAATGC (((..((....))..))) | -25.3 | 54.9
77 | GCAGCGCGAAAGCACCGC ((.(.((....)).).)) | -21.5 | 41.3
78 | GCAGCGCGAAAGCCTTGC (((..((....))..))) | -12.4 | 40
79 | GCAGCGCGAAAGCGAAGC ((..(((....)))..)) | -18.7 | 57.5
80 | GCAGCGCGAAAGCTCGGC ((.(.((....)).).)) | -20.9 | 42.9
81 | GCAGCGGGAAACCACTGC ((((.((....)).)))) | -43.3 | 52.2
82 | GCAGCGGGAAACCGCCGC ((.((((....)))).)) | -18.6 | 55.2
83 | GCAGCTCGAAAGAGTGC (((.(((....)))))) | -30 | 51.4
84 | GCAGCTGGAAACGGCTGC (((((.(....).))))) | -46.1 | 60.2
85 | GCAGCTGGAAACGGTTGC (((.(.(....).).))) | -29.1 | 41.1
86 | GCAGGAGCGAAAGCTTGC (((..(((....)))))) | -16.5 | 44.2
87 | GCAGGAGGAAACTCCTAC (.(((((....))))).) | -15.2 | 37.8
88 | GCAGGAGGAAACTCTTGC (((.(((....))).))) | -34.8 | 46.7
89 | GCAGGCCGAAAGGCTTGC (((.(((....))).))) | -29.2 | 69.1
90 | GCAGGCGAAAGCCATGC ((((((....))).))) | -19.9 | 61
91 | GCAGGCGAAAGCCGCTGC ((((((....)))..))) | -14.8 | 68
